{"data": "Measured values collected from several papers", "target": "Phosphatidylinositol 5-phosphate 4-kinase type-2 beta (PIP4K2B, Homo sapiens, UniProt P78356)", "Residues used in one study (P78356 1-416)": "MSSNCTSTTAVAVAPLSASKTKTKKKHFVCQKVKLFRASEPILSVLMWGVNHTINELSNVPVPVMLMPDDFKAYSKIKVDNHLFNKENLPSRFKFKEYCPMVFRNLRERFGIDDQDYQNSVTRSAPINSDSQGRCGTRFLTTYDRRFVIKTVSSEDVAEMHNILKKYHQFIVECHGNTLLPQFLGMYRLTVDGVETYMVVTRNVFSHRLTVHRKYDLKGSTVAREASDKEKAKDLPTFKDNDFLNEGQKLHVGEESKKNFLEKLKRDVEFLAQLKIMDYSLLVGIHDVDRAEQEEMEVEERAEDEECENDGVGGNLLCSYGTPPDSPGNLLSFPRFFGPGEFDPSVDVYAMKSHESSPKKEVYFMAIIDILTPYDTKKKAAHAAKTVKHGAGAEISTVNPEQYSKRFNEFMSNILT", "note": "Protocols differ between the studies behind these lines."}
{"SMILES": "C=CC(=O)N1CCC(C(=O)NCC(=O)N2CCN(c3nc(-c4cnc(N)nc4C(F)F)nc(N4CCOCC4)n3)CC2)CC1", "test": "binding, competition with immobilised ligand", "conditions": "1 µM", "remaining binding [%]": 99}
{"SMILES": "O=C(NCC1CCOCC1)c1n[nH]cc1NC(=O)c1c(F)cccc1F", "test": "binding, competition with immobilised ligand", "conditions": "1 µM", "remaining binding [%]": 100}
{"SMILES": "O=C(N[C@H]1CCCCC/C=C\\C2C[C@@]2(C(=O)O)NC(=O)[C@@H]2C[C@@H](Oc3ccncc3)CN2C1=O)OC1CCCC1 (stereo partly drawn)", "test": "binding, competition with immobilised ligand", "conditions": "1 µM", "remaining binding [%]": 100}
{"SMILES": "F[C@@H]1CCN(c2nccc(-c3cnn4ncccc34)n2)C1", "test": "binding", "conditions": "1 µM", "remaining binding [%]": 79}
{"SMILES": "O=C(c1ccc(Nc2ncc(Cl)c(-c3ccc(Cl)s3)n2)cc1)N1CCC(N2CCCC2)CC1", "test": "binding, competition with immobilised ligand", "conditions": "1 µM", "remaining binding [%]": 1.9}
{"SMILES": "Cc1cc(C)c(-n2ccn3nc(-c4cccnc4)cc23)cc1NC(=O)c1cc(C#N)cc(S(F)(F)(F)(F)F)c1", "test": "cell-free assay, competition with immobilised ligand", "conditions": "0.1 µM", "remaining binding [%]": 52.2}
{"SMILES": "O=C(NCCCN1CCOCC1)c1ccc(Nc2ncc(Cl)c(-c3ccc(Cl)s3)n2)cc1", "test": "binding, competition with immobilised ligand", "conditions": "1 µM", "remaining binding [%]": 4.2}
{"SMILES": "COc1cnc(Nc2cccc(S(N)(=O)=O)c2)nc1N1CCN(c2ccccc2)CC1", "test": "binding, competition with immobilised ligand", "conditions": "1 µM", "remaining binding [%]": 100}
{"SMILES": "c1cncc(-c2cccc(Nc3nccc(NC4CCCCC4)n3)c2)c1", "test": "binding, competition with immobilised ligand", "conditions": "10 µM", "remaining binding [%]": 27}
{"SMILES": "C[C@@H](c1ccc(-n2cnc3c(N)ncnc32)cc1)N1CCc2nn(C)c(Cc3ccccc3)c2C1=O", "test": "binding, competition with immobilised ligand", "conditions": "0.1 µM", "remaining binding [%]": 69}
{"SMILES": "c1cnn2ncc(-c3ccnc(N4CCC45COC5)n3)c2c1", "test": "binding", "conditions": "1 µM", "remaining binding [%]": 58}
{"SMILES": "Cc1c(NC(=O)c2cc(C(N)=O)nc3cc(F)ccc23)c(C(F)(F)F)nn1Cc1ccc(C#N)cc1", "test": "cell-free assay, competition with immobilised ligand", "conditions": "1 µM", "remaining binding [%]": 88}
{"SMILES": "CCN1CCN(Cc2ccc(C(=O)Nc3ccc(C)c(Oc4ccc5c(c4)CC(=O)N5)c3)cc2C(F)(F)F)CC1", "test": "binding, competition with immobilised ligand", "conditions": "1 µM", "remaining binding [%]": 100}
{"SMILES": "NS(=O)(=O)c1cc(NC(=O)Cc2ccccc2)ccc1Oc1cccc(Cl)c1", "test": "cell-free assay, competition with immobilised ligand", "conditions": "1 µM", "remaining binding [%]": 89}
{"SMILES": "C[C@@H]1CCN(c2nccc(-c3cnn4ncccc34)n2)C1", "test": "binding", "conditions": "1 µM", "remaining binding [%]": 100}
{"SMILES": "Cn1nc(C(F)(F)F)cc1-c1cnc(N2CCc3cc(S(=O)(=O)Nc4c(F)cc(Cl)cc4F)cc(N4CCCC4=O)c32)nc1", "test": "cell-free assay, competition with immobilised ligand", "conditions": "1 µM", "remaining binding [%]": 100}
{"SMILES": "CN(C)c1nccc(-c2cnn3ncccc23)n1", "test": "binding", "conditions": "1 µM", "remaining binding [%]": 100}
{"SMILES": "O=C(c1ccc(Nc2ncc(Cl)c(-c3cc4ccccc4s3)n2)cc1)N1CCC(N2CCCC2)CC1", "test": "binding, competition with immobilised ligand", "conditions": "1 µM", "remaining binding [%]": 7.1}
{"SMILES": "N[C@@H]1CCN(c2nccc(-c3cnn4ncccc34)n2)C1", "test": "binding", "conditions": "1 µM", "remaining binding [%]": 100}
{"SMILES": "CNCc1ccccc1-c1csc([C@H](C)Nc2nc(C)nc3cc(OC)c(OC)cc23)c1", "test": "cell-free assay, competition with immobilised ligand", "conditions": "1 µM", "remaining binding [%]": 100}
{"SMILES": "CN(C)c1ncc(F)c(-c2cnn3ncccc23)n1", "test": "binding", "conditions": "1 µM", "remaining binding [%]": 100}
{"SMILES": "CNC(=O)[C@@H]1CC[C@@H](n2c(-c3ccc4cnccc4c3)nc3ccc(C(=O)NCc4cccc(C(N)=O)c4)cc32)C1", "test": "binding, competition with immobilised ligand", "conditions": "1 µM", "remaining binding [%]": 99}
{"SMILES": "C[C@@]1(Cc2ccc(C#N)cc2)C(=O)N(c2cc(Cl)cc(Cl)c2)c2ncc(C(=O)NC3(c4nc(C5CCC5)no4)CC3)n21", "test": "cell-free assay, competition with immobilised ligand", "conditions": "1 µM", "remaining binding [%]": 97}
{"SMILES": "CC1CCCN1c1nccc(-c2cnn3ncccc23)n1 (stereo not drawn)", "test": "binding", "conditions": "1 µM", "remaining binding [%]": 100}
